The results in this text go back to ChEMBL document CHEMBL4325900, “Antibacterial activity evaluation of synthetic novel pleuromutilin derivatives in vitro and in experimental infection mice” (2019).

Converted amounts (≈) assume the structure as drawn.

Assay [1] concerns Staphylococcus aureus. As to the kind of experiment: Antibacterial activity against methicillin-resistant Staphylococcus aureus after 24 hrs by NCCLS method. It is filed as functional. In a few lines: (§1)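 Broth microdilution in Mueller-Hinton broth. Stocks at 1280 µg/mL in aqueous 10-20% DMSO, diluted to 128 µg/mL, then 2-fold serially to final 64 down to 0.125 µg/mL. Overnight MHB cultures diluted to 10^6~10^7 CFU/mL and added 1:1 to compound. Incubated 24 h at 37°C. MIC read from OD against MHB blank. Three parallels per concentration.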

In assay [2] the test system is Staphylococcus aureus. As to the kind of experiment: Antibacterial activity against methicillin-resistant Staphylococcus aureus clinical isolates infected in ip dosed mouse assessed as reduction in bacterial infection administered 1 hr after infection and measured after 7 days. It is filed as functional. In a few lines: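 Kunming mice, half male and half female, 19-23 g, 10 per group. Infected i.p. with 0.5 mL clinical MRSA isolate suspension (~10^7 CFU/mL). Single i.p. dose 1 h post-infection, five dose levels between 7.0 and 50.0 mg/kg depending on compound. Vehicle was DMSO:Tween-80:water 1:1:8, or water for valnemulin. ED50 by Probit analysis from survival after 7 days; 95% confidence ranges.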

The subject of assay [3] is Staphylococcus aureus. The experiment in a line: Antibacterial activity against methicillin-resistant Staphylococcus aureus infected in Kunming mouse assessed as mouse survival at 40 mg/kg, ig qd treated for 3 consecutive days and measured at day 6 relative to control. It is filed as functional. As to conditions: po, 144 h. The procedure, abridged:
(§2)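 Female Kunming mice, 22±2 g, made neutropenic with cyclophosphamide i.p., 150 mg/kg 4 days and 100 mg/kg 1 day before infection. Infected i.p. with 0.5 mL suspension of clinical MRSA isolate. Intragastric dosing at 20 or 40 mg/kg/d, starting 1 h post-infection, once daily for 3 consecutive days. Survival monitored.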

Another assay concerns Enterococcus faecalis. As to the kind of experiment: Antibacterial activity against Enterococcus faecalis after 24 hrs by NCCLS method. It is filed as functional. The procedure, abridged:
(§3)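 Broth microdilution in Mueller-Hinton broth. Stocks at 1280 µg/mL in aqueous 10-20% DMSO were diluted to 128 µg/mL, then serially 2-fold diluted giving final concentrations of 64 down to 0.125 µg/mL. Overnight MHB cultures were diluted to 10^6~10^7 CFU/mL, and 100 µL was added per well. Plates ran 24 h at 37°C. MIC was read from OD against an MHB blank, in triplicate.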

Assay [4] deals with Staphylococcus epidermidis. The experiment in a line: Antibacterial activity against methicillin-resistant Staphylococcus epidermidis after 24 hrs by NCCLS method. It is filed as functional. The procedure, abridged: as §1
The subject of assay [5] is Staphylococcus aureus. The experiment in a line: Bactericidal activity against exponential phase of methicillin-resistant Staphylococcus aureus after 1 to 4 hrs by time kill kinetics assay. It is filed as functional, organism-based. The procedure, abridged: (§4)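 Exponential-phase S. aureus (4 h at 37°C, 120 rpm) diluted to ~2×10^7 CFU/mL in MHB and mixed 1:1 with MHB containing twice the desired compound concentration. Shaken at 37°C, 120 rpm. Samples at 1, 2, 3 and 4 h washed with PBS, diluted, spot-plated on MH agar, counted after ~18 h at 37°C as log10 CFU/mL. Triplicate, mean±s.d.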

In another assay the test system is Enterococcus faecium. The experiment in a line: Antibacterial activity against Enterococcus faecium after 24 hrs by NCCLS method. It is filed as functional. In a few lines: as §3
The subject of assay [6] is Staphylococcus aureus. The experiment in a line: Antibacterial activity against methicillin-sensitive Staphylococcus aureus after 24 hrs by NCCLS method. In kind it is functional. In a few lines:
as §3

Assay [7] relates to Staphylococcus aureus. As to the kind of experiment: Antibacterial activity against methicillin-resistant Staphylococcus aureus infected in Kunming mouse assessed as mouse survival at 20 mg/kg, ig qd treated for 3 consecutive days and measured up to 10 days relative to control. The settings on record: po, 240 h. It is filed as functional. In a few lines: as §2
For assay [8], the system named is Staphylococcus epidermidis. As to the kind of experiment: Antibacterial activity against methicillin-sensitive Staphylococcus epidermidis after 24 hrs by NCCLS method. In kind it is functional. In a few lines: as §1
The test system of assay [9] is Staphylococcus aureus. As to the kind of experiment: Antibacterial activity against methicillin-resistant Staphylococcus aureus infected in Kunming mouse assessed as mouse survival at 40 mg/kg, ig qd treated for 3 consecutive days and measured during compound treatment relative to control. In kind it is functional. The settings on record: po. In a few lines: as §2

In another assay the test system is Pasteurella multocida. As to the kind of experiment: Antibacterial activity against Pasteurella multocida after 24 hrs by NCCLS method. It is filed as functional. The procedure, abridged:
as §3

The subject of assay [10] is Staphylococcus aureus. The experiment in a line: Antibacterial activity against methicillin-resistant Staphylococcus aureus infected in Kunming mouse assessed as mouse survival at 40 mg/kg, ig qd treated for 3 consecutive days and measured at day 5 relative to control. As to conditions: po, 120 h. In kind it is functional. The procedure, abridged:
as §2

Assay [11] has as its system Escherichia coli. As to the kind of experiment: Antibacterial activity against Escherichia coli ATCC 11775 after 24 hrs by NCCLS method. The settings on record: DSM 30083 = JCM 1649 = ATCC 11775, 24 h. In kind it is functional. In a few lines: as §3
Assay [12] concerns Escherichia coli. The experiment in a line: Potency index, ratio of MIC for Valnemulin hydrochloride to MIC for test compound for antibacterial activity against Escherichia coli ATCC 11775 after 24 hrs by NCCLS method. In kind it is functional, DSM 30083 = JCM 1649 = ATCC 11775.
For assay [13], the system named is Staphylococcus aureus. As to the kind of experiment: Bactericidal activity against exponential phase of methicillin-resistant Staphylococcus aureus assessed as time required for complete bacterial killing at 8 times MIC by time kill kinetics assay. It is filed as functional. In a few lines:
as §4

Assay [14] concerns Staphylococcus aureus. As to the kind of experiment: Bactericidal activity against exponential phase of methicillin-resistant Staphylococcus aureus assessed as time required for complete bacterial killing at 4 times MIC by time kill kinetics assay. It is filed as functional. The procedure, abridged: as §4

For `C=C[C@]1(C)C[C@@H](OC(=O)CSC(C)(C)CNC(=O)[C@H](N)C(C)C)[C@]2(C)[C@H](C)CC[C@]3(CCC(=O)[C@H]32)[C@@H](C)[C@@H]1O.Cl` [VALNEMULIN HYDROCHLORIDE], the MIC (usually the smallest concentration in the dilution series that meets the test's criterion for growth inhibition) against Staphylococcus aureus [1] is 0.25 µg/mL; with Enterococcus faecalis, over 64 µg/mL; in [4], 0.25 µg/mL; against Enterococcus faecium, 0.125 µg/mL; against Staphylococcus aureus [6], 0.25 µg/mL; in assay [8], 0.125 µg/mL. The results for the MIC against Pasteurella multocida and against Escherichia coli [11] were 16 µg/mL and 32 µg/mL, respectively. In addition, the ED50 (as a rule, the dose at which the effect has come halfway, by size or by number of responders) with Staphylococcus aureus [2] came out at 13.5 mg/kg. Moreover, the figures for the survival at 40 mg/kg in the assay with Staphylococcus aureus [3], in the assay on Staphylococcus aureus [9] and in the assay on Staphylococcus aureus [10] were 80%, over 90% and 70%, respectively. Besides, the Activity entry with Staphylococcus aureus [5] is “Dose-dependent effect”. Moreover, in the assay with Staphylococcus aureus [7], the survival at 20 mg/kg turned out to be 30%.
As for `C=C[C@]1(C)C[C@@H](OC(=O)CSc2nc(NC(=O)CN(CC)CC)c3cc[nH]c3n2)[C@]2(C)[C@H](C)CC[C@]3(CCC(=O)[C@H]32)[C@@H](C)[C@@H]1O`, the MIC with Staphylococcus aureus [1] amounted to 0.0625 µg/mL (≈ 0.0977 µM); against Enterococcus faecalis, 32 µg/mL (≈ 50 µM); in [4], 0.125 µg/mL (≈ 0.195 µM); with Enterococcus faecium, 0.125 µg/mL (≈ 0.195 µM); against Staphylococcus aureus [6], 0.0625 µg/mL (≈ 0.0977 µM); in [8], 0.0625 µg/mL (≈ 0.0977 µM). Moreover, the MIC in the assay with Pasteurella multocida was 64 µg/mL (≈ 100 µM); in the assay on Escherichia coli [11], 16 µg/mL (≈ 25 µM). Also, the ED50 in the assay on Staphylococcus aureus [2] is 27.7 mg/kg. The Ratio in the assay on Escherichia coli [12] is listed as 2.
As to `C=C[C@]1(C)C[C@@H](OC(=O)CSc2nc(NC(=O)CN3CCCC3)c3cc[nH]c3n2)[C@]2(C)[C@H](C)CC[C@]3(CCC(=O)[C@H]32)[C@@H](C)[C@@H]1O`, the figures for the Time in the assay on Staphylococcus aureus [13] and with Staphylococcus aureus [14] were 2 h and 4 h, respectively. Moreover, the MIC in the assay with Staphylococcus aureus [1] is 0.0625 µg/mL (≈ 0.098 µM); against Enterococcus faecalis, 64 µg/mL (≈ 100 µM); in assay [4], 0.0625 µg/mL (≈ 0.098 µM); in the assay on Enterococcus faecium it was 0.0625 µg/mL (≈ 0.098 µM); with Staphylococcus aureus [6], 0.0625 µg/mL (≈ 0.098 µM); in assay [8], 0.0625 µg/mL (≈ 0.098 µM). Besides, the figures for the MIC in the assay on Pasteurella multocida and with Escherichia coli [11] were 16 µg/mL (≈ 25.1 µM) and 32 µg/mL (≈ 50.2 µM), respectively. The ED50 with Staphylococcus aureus [2] worked out at 16 mg/kg. Also, the survival at 40 mg/kg in the assay with Staphylococcus aureus [3] is 80%; in the assay on Staphylococcus aureus [9], over 90%; in the assay with Staphylococcus aureus [10], 70%. In addition, the Activity entry in the assay with Staphylococcus aureus [5] was “Dose-dependent effect”. Also, the survival at 20 mg/kg in the assay with Staphylococcus aureus [7] was found to be 30%.
